Screening results as filed in PubChem.
PHOSPHO1 inh: inhibitors of human PHOSPHO1 phosphatase | 290,000 tested, 1.1% active | recombinant PHOSPHO1, absorbance phosphatase assay | AID 1565 | Q8TCT1 | inhibition, % at 13.3 µM; in the data active = inhibition above about 60%
Target sequence (Q8TCT1 whole entry, looked up): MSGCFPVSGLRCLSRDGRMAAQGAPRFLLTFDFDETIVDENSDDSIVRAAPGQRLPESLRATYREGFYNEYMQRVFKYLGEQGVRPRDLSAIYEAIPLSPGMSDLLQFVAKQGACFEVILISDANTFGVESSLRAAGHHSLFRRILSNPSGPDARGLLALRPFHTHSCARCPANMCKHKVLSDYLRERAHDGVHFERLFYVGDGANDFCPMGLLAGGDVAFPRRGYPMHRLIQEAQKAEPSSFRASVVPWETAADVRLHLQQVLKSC
KCNQ1 inh: human KCNQ1 channel inhibition. CHO-K1 KCNQ1, FluxOR thallium flux fluorescence; hits give high values. AID 2642. B-score at 10 µM. P51787. 310,000 tested, 1.3% active;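 active = compounds whose thallium flux B-score, printed positive for inhibition, exceeds three library SD while starting fluorescence stays within three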;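 note: channel opened by potassium depolarization with thallium stimulus after 20 min compound exposure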
KCNQ1 pot: potentiates or activates the human KCNQ1 potassium channel. AID 2648. 310,000 tested, 0.35% active. CHO-K1 KCNQ1, thallium flux FluxOR fluorescence; hits give high values. P51787. B-score at 10 µM;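 active = fluorescence ratio B-score, a plate-corrected score, at least three library SD, with initial intensity B-score within 5 SD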
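Schedule – 37 °C overnight plating, 90-min dark dye load, 20-min compound pretreatment · System – stable KCNQ1 CHO-K1 line · Probe or stimulus – thallium- and potassium-containing depolarizing buffer · Measured by – kinetic FluxOR fluorescence, 10 s baseline plus 110 s post-stimulus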
KCNK3 block: human KCNK3 channel inhibition, primary screen; CHO-KCNK3 thallium flux, FluxOR fluorescence; hits give low values; B-score at 10 µM; 340,000 tested, 0.84% active;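 active = B-score under library mean minus 4 SD, starting fluorescence ratio at most library mean plus 5 SD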;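 note: more negative B-score means stronger inhibition of thallium flux through KCNK3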
KCNK9 inh: inhibitors of human KCNK9 two-pore domain potassium channel. Q9NPC2. HEK293 KCNK9, FluxOR thallium flux fluorescence; hits give low values. B-score at 10 µM. 310,000 tested, 1.2% active;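 active = ratio B-score over 3 SD below the library mean, with starting fluorescence within 5 SD of its mean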;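 note: negative B-score means less thallium flux so channel inhibition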
Target sequence (Q9NPC2 whole entry, looked up, the tested form may be a part): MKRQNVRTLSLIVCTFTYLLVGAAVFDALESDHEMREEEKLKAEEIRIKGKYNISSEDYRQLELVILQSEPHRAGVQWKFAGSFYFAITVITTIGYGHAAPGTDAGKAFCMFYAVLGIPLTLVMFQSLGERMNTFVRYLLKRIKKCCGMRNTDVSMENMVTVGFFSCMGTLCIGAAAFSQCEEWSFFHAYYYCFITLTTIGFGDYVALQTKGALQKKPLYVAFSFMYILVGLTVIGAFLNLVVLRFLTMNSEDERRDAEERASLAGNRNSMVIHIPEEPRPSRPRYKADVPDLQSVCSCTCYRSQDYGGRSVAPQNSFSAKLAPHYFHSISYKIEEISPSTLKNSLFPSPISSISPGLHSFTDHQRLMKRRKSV
hERG rescue: shields human hERG channel from block by proarrhythmic agents; CHO-hERG, FluxOR thallium flux, dofetilide IC70 present; 310,000 tested, 0.51% active; activation (rescue from dofetilide block), less the hit threshold, % at 10 µM;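 active = activation above the mean of controls blocked by dofetilide plus 5 SD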;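 note: thallium influx through hERG after potassium depolarization seen as dye fluorescence rise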
KCNK9 inh conf: confirmation of human KCNK9 potassium channel inhibitors; shares compounds with KCNK9 inh; HEK293 KCNK9 cells, FluxOR thallium flux fluorescence; inhibition, % at 10 µM; 4,900 tested, 43% active;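 active = thallium signal inhibited by more than 5 SD of the compound-free buffer control wells, on both duplicate plates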;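 note: 0% = assay buffer control wells without compound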
Kir2-1 spec: selectivity of KCNK9 modulators against mouse Kir2.1. shares compounds with KCNK9 inh. Kir2.1 cells, FluxOR thallium flux fluorescence. inhibition, % at 10 µM. 4,900 tested, 4% active;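 active = thallium signal drop more than 5 SD beyond the mean of the no-compound control wells, seen in both duplicate plates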;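 note: signal is fluorescence rise after thallium addition divided by baseline fluorescence; plate controls were assay buffer only for no effect and full block by chlorpromazine control for full effect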
KCNK9 uninduced: second counter-screen for KCNK9 modulators: effect in non-induced cells. inhibition, % at 10 µM. 4,900 tested, 40% active. non-induced KCNK9-HEK293, FluxOR thallium flux. shares compounds with KCNK9 inh;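 active = thallium signal drop beyond 5 SD of the untreated control mean, on both duplicate plates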;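 note: plate controls were buffer only IC0 wells for no effect and SID17386958 at its maximal inhibitory level for full effect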
Numbers without * were called inactive; i = inactive; / = no result given. A selection: hits, their analogues and other compounds. The true share with any hit is near 4%.

SMILES	PHOSPHO1 inh	KCNQ1 inh	KCNQ1 pot	KCNK3 block	KCNK9 inh	hERG rescue	KCNK9 inh conf	Kir2-1 spec	KCNK9 uninduced
Cc1c(N2C(=O)c3ccccc3C2=O)c(=O)n(-c2ccccc2)n1C	-16.0	i	i	i	i	-6.3	/	/	/
Cc1ccc(C#N)c(SCc2cccc(Br)c2)n1	/	i	i	i	-11.5*	-4.1	42.0%*	i	48.5%*
O=C(Cc1sc(-c2ccccc2)nc1-c1ccccc1)Nc1ccccc1	3.2	i	i	i	i	-4.8	/	/	/
Nc1c(C(=O)c2ccccc2)oc2ccccc12	-4.8	i	i	i	i	-7.5	/	/	/
Fc1ccc(-c2nnc3sc(C4COc5ccccc5O4)nn23)cc1 (configuration not stated)	43.1	i	i	i	i	-8.4	/	/	/
CSc1nnc2c(n1)c(C)nn2-c1cccc(C)c1	5.1	i	i	i	i	-5.4	/	/	/
O=C(c1ccccc1)C1C(=O)c2ccccc2C1=O	37.0	i	i	i	i	-5.9	/	/	/
CSc1ccc(C(=O)C2CCCN(Cc3ccc(N4CCNC4=O)cc3)C2)cc1 (configuration not stated)	45.5	i	i	i	i	-6.5	/	/	/
Oc1ccc(-c2sc(Nc3ccccc3)n[n+]2-c2ccc(F)cc2)cc1	-7.3	i	i	i	i	-9.3	/	/	/
Cc1cc2nnc(SC3CCCCN(C(=O)c4ccc(F)cc4)C3=O)n2c2ccccc12 (configuration not stated)	1.2	i	i	i	i	-4.6	i	i	i
CCOC(=O)Cc1c(C)nc2c(-c3ccccc3OC)c(C)nn2c1C	25.7	i	i	i	i	-7.0	i	i	i
O=c1c(/C=N/OCc2ccc(Cl)cc2Cl)c[nH]n1-c1cccc(Cl)n1	31.7	7*	i	i	i	-2.6	i	i	i
COCCOC(=O)C1=C(C)NC2=C(C(=O)CCC2)C1c1cc2c(cc1Br)OCO2 (configuration not stated)	-6.1	i	i	i	i	-7.6	/	/	/
CCn1c(SCC(=O)N/N=C/C(C)=C\c2ccco2)nnc1-c1ccccc1	0.0	i	i	i	i	-7.6	i	i	i
COC(=O)C1C(=O)c2c(n[nH]c2C)CC1(C)C (configuration not stated)	-0.5	i	i	i	i	-11.1	/	/	/
Cc1cc(C(=O)COC(=O)c2ccc3c(c2)OCO3)c(C)n1Cc1cccs1	-17.7	i	i	i	i	-5.1	i	i	i
COc1cccc(OCc2cc(C(=O)N3CCN(C)C(c4ccccc4)C3)no2)c1 (configuration not stated)	35.5	i	i	i	i	-12.0	i	i	i
COc1cc(/C=N/Nc2ncnc3sc4c(c23)CCC4)ccc1O	-14.7	i	i	i	i	-3.8	/	/	/
CC(C)(C)n1ncc2c(=O)n(Cc3c(F)cccc3Cl)cnc21	37.9	i	i	i	i	-5.8	/	/	/
Cc1cc(C)n(-c2nc3ccccc3nc2Nc2ccc3[nH]c(=O)[nH]c3c2)n1	-3.4	i	i	i	i	0.3	/	/	/
Cc1oc2c(C)c3oc(=O)c4c(c3cc2c1C)CCCC4	-5.5	i	i	i	i	-6.8	/	/	/
CCOC(=O)NC(=O)CSc1nc(-c2ccc(C)c(C)c2)cn1-c1ccccc1	4.9	i	i	i	-8.16*	-9.7	41.5%*	i	36.0%*
CCC(=O)OCCNc1cc(SCCC(=O)OC)c2nonc2c1[N+](=O)[O-]	-3.5	i	i	i	i	-14.8	/	/	/
COc1cc(C)c(NC(=O)C(=S)NCCc2ccccc2)cc1C	-103.3	i	i	i	i	-12.0	i	i	i
O=C(O)c1ccc(/C=C/c2ccc3cccc(O)c3n2)cc1	-20.0	i	i	i	i	-10.4	/	/	/
SMILES	PHOSPHO1 inh	KCNQ1 inh	KCNQ1 pot	KCNK3 block	KCNK9 inh	hERG rescue	KCNK9 inh conf	Kir2-1 spec	KCNK9 uninduced
COc1cccc(SCc2noc(C(=O)NCCC(C)C)c2C(=O)NCCC(C)C)c1	/	i	i	i	i	-13.4	i	i	i
COc1ccc(-c2noc(C3CCCN(S(=O)(=O)c4cccc(Cl)c4)C3)n2)cc1OC (configuration not stated)	0.7	i	i	i	-8.12*	-11.8	i	i	26.0%*
COc1ccc(-c2nnc(-c3ccc(F)cc3)o2)cc1	15.9	i	i	i	i	-2.0	/	/	/
CC(Oc1cc2oc(=O)c3c(c2cc1Cl)CCC3)C(=O)NCc1cccnc1 (configuration not stated)	26.1	i	i	i	i	-12.7	/	/	/
COC(=O)c1ccc(COc2ccc(/C=C(\C#N)c3nc4ccccc4[nH]3)cc2OC)o1	-18.1	i	i	i	-8.37*	-8.0	40.5%*	i	33.5%*
CC1CC(C)CN(C(=O)c2cc(S(=O)(=O)N3CCCCC3)ccc2Cl)C1 (configuration not stated)	/	i	i	i	i	-15.0	/	/	/
COc1cc(C(=O)N/N=C/c2ccc(OC)c(CN3CCN(c4ccc(F)cc4)CC3)c2)ccc1O	-9.7	i	i	i	i	-27.6	i	i	i
c1cnc2ccc(C(c3nnnn3C3CCCC3)N3CCN(c4nc5ccccc5s4)CC3)cc2c1 (configuration not stated)	-29.3	i	i	-9.1*	-9.16*	-7.9	i	i	40.0%*
COc1cc(Cc2nccc3cc(OC)c(OC)cc23)c(NC(C)=O)cc1OC	/	i	i	i	i	-3.4	/	/	/
COc1ccc(Cl)cc1NC(=O)CSc1nc(N2CCCCC2)nc(N2CCCCC2)n1	13.6	i	i	i	-10.9*	-2.3	35.5%*	i	25.5%*
CCc1ccccc1N(C)S(=O)(=O)c1ccc2[nH]cc(C(=O)N3CCc4ccccc43)c(=O)c2c1	16.7	i	i	i	-9.3*	-11.8	i	i	25.5%*
